# Experimental data: ChEMBL document CHEMBL3576792, “Enhancement of antibiotic activity against multidrug-resistant bacteria by the efflux pump inhibitor 3,4-dibromopyrrole-2,5-dione isolated from a Pseudoalteromonas sp” (J Nat Prod, 2015)
# Calls of active or inactive are those of the source. The rule behind the calls is not given here.
# How the values were obtained:
# Escherichia coli [1] = assay: Potentiation of piperacillin-induced antibacterial activity Escherichia coli transformed with plasmid carrying MG1655 deltaBC/pABM by p-iodonitrotetrazolium chloride colorimetric assay; assay type: functional, organism-based
# Method in brief: (§1)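 Checkerboard microdilution in Mueller-Hinton broth: two-fold dilutions of antibiotic crossed with dilutions of test compound above, at and below their MICs. Growth was read by INT colorimetric assay, with MIC as the lowest concentration showing no visible growth. FICs and FIC index were derived from these MICs. ΔBC/pABM and ΔBC/pXYM strains were grown with 100 μg/mL ampicillin and 1 mM IPTG.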
# Escherichia coli [2] = assay: Potentiation of erythromycin-induced antibacterial activity Escherichia coli AG102 overexpressing AcrAB-TolC by p-iodonitrotetrazolium chloride colorimetric assay; assay type: functional
# Escherichia coli [3] = assay: Potentiation of oxacillin-induced antibacterial activity Escherichia coli transformed with plasmid carrying MG1655 deltaBC/pABM by p-iodonitrotetrazolium chloride colorimetric assay; assay type: functional, organism-based; method in brief: as §1
# Escherichia coli [4] = assay: Potentiation of chloramphenicol-induced antibacterial activity Escherichia coli AG102 overexpressing AcrAB-TolC assessed as chloramphenicol MIC by p-iodonitrotetrazolium chloride colorimetric assay; assay type: functional; method in brief: as §1
# Escherichia coli [5] = assay: Potentiation of kanamycin-induced antibacterial activity Escherichia coli transformed with plasmid carrying MG1655 deltaBC/pABM by p-iodonitrotetrazolium chloride colorimetric assay; assay type: functional
# Escherichia coli [6] = assay: Potentiation of erythromycin-induced antibacterial activity Escherichia coli AG102 overexpressing AcrAB-TolC assessed as erythromycin MIC by p-iodonitrotetrazolium chloride colorimetric assay; assay type: functional; method in brief: as §1
# Escherichia coli [7] = assay: Effect on intracellular H33342 accumulation in Escherichia coli AG100A delta acrAB mutant at 0.06 ug/ml after 60 mins by accumulation assay; assay type: functional
# Method in brief: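 Cells grown in Luria broth at 37 °C, 200 rpm to OD600 1.0, then washed twice in PBS and diluted in glucose-free PBS to OD600 0.3. H33342 was used at 2.5 μM with 22 mM glucose at 37 °C and allowed to accumulate for ~30 min. Compound was then added and fluorescence (Ex 350/Em 460 nm) followed for 60 min. Values are the mean RFU of the final 4 min, after media-plus-compound background was subtracted. Run in duplicate, n = 8.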
# Escherichia coli [8] = assay: Potentiation of levofloxacin-induced antibacterial activity Escherichia coli transformed with plasmid carrying MG1655 deltaBC/pXYM MIC by p-iodonitrotetrazolium chloride colorimetric assay; assay type: functional
# Escherichia coli K-12 [9] = assay: Inhibition of AcrAB-TolC pump in Escherichia coli K-12 AG100 assessed as inhibition of H33342 accumulation at 1 ug/ml after 60 mins by accumulation assay
# Method in brief: (§2)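 AG100 (wild-type K-12) or AG100A (ΔacrAB) grown in Luria broth at 37 °C and 200 rpm to OD600 1.0, PBS-washed, diluted to OD600 0.3. Cells given 2.5 μM H33342 with 22 mM glucose at 37 °C for ~30 min until stable, then compound (0.06–64 μg/mL) added. Fluorescence (Ex 350/Em 460) read for 60 min, background subtracted. Final 4 time points averaged; one-way ANOVA/Dunnett vs Hoechst-only; n = 8.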
# Escherichia coli K-12 [10] = assay: Inhibition of AcrAB-TolC pump in Escherichia coli K-12 AG100 assessed as […] at 4 ug/ml after 60 mins by accumulation assay; method in brief: as §2
# Escherichia coli [11] = assay: Potentiation of chloramphenicol-induced antibacterial activity Escherichia coli transformed with plasmid carrying MG1655 deltaBC/pXYM by p-iodonitrotetrazolium chloride colorimetric assay; assay type: functional
# Escherichia coli [12] = assay: Potentiation of kanamycin-induced antibacterial activity Escherichia coli transformed with plasmid carrying MG1655 deltaBC/pXYM by p-iodonitrotetrazolium chloride colorimetric assay; assay type: functional
# Escherichia coli K-12 [13] = assay: Inhibition of AcrAB-TolC pump in Escherichia coli K-12 AG100 assessed as increase in intracellular H33342 fluorescence at 1 ug/ml after 60 mins by efflux inhibition assay; assay type: cell-based
# Method in brief: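 AG100 (wild-type K-12) or AG100A (ΔacrAB) cells were grown in Luria broth at 37 °C and 200 rpm to OD600 1.0, PBS-washed and diluted to OD600 0.3. Cells took up 2.5 μM Hoechst 33342 with 22 mM glucose at 37 °C for about 30 min, then compound (0.06–64 μg/mL) or PAβN (15.6 μg/mL) was added. Fluorescence (Ex 350/Em 460 nm) was followed for 60 min and corrected for background. The last four time points were compared to dye-only control by ANOVA with Dunnett's test, run in duplicate.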
# Escherichia coli [14] = assay: Antibacterial activity against Escherichia coli transformed with plasmid carrying MG1655 deltaBC/pXYM by p-iodonitrotetrazolium chloride colorimetric assay; assay type: functional
# Method in brief: (§3)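 Two-fold broth microdilution in Mueller-Hinton broth, read by p-iodonitrotetrazolium chloride colorimetric assay. MIC is the lowest concentration giving no visible growth. MG1655 ΔacrB ΔtolC strains carrying pABM or pXYM were always cultured with 100 μg/mL ampicillin and 1 mM IPTG. Medium, inoculum and 1% DMSO (final) served as negative control.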
# Escherichia coli K-12 [15] = assay: Inhibition of AcrAB-TolC pump in Escherichia coli K-12 AG100 assessed as […] at 0.25 ug/ml after 60 mins by accumulation assay
# Method in brief: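 Cells grown in Luria broth at 37 °C, 200 rpm to OD600 1.0, washed twice in PBS and diluted in glucose-free PBS to OD600 0.3. Cells were given 2.5 μM H33342 with 22 mM glucose at 37 °C for ~30 min until stable, then compound added (0.06–64 μg/mL). Fluorescence (Ex 350/Em 460 nm) was read for 60 min, background subtracted, and the final 4 min averaged (n = 8).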
# Escherichia coli [16] = assay: Antibacterial activity against Escherichia coli transformed with plasmid carrying MG1655 deltaBC/pABM by p-iodonitrotetrazolium chloride colorimetric assay; assay type: functional; method in brief: as §3
# Escherichia coli [17] = assay: Potentiation of ciprofloxacin-induced antibacterial activity Escherichia coli transformed with plasmid carrying MG1655 deltaBC/pABM assessed as ciprofloxacin MIC by p-iodonitrotetrazolium chloride colorimetric assay; assay type: functional; method in brief: as §1
# Escherichia coli [18] = assay: Potentiation of ciprofloxacin-induced antibacterial activity Escherichia coli transformed with plasmid carrying MG1655 deltaBC/pXYM assessed as ciprofloxacin MIC by p-iodonitrotetrazolium chloride colorimetric assay; assay type: functional; method in brief: as §1
# Escherichia coli [19] = assay: Potentiation of oxacillin-induced antibacterial activity Escherichia coli transformed with plasmid carrying MG1655 deltaBC/pXYM assessed as oxacillin MIC by p-iodonitrotetrazolium chloride colorimetric assay; assay type: functional; method in brief: as §1
# Escherichia coli [20] = assay: Potentiation of oxacillin-induced antibacterial activity Escherichia coli AG102 overexpressing AcrAB-TolC by p-iodonitrotetrazolium chloride colorimetric assay; assay type: functional, organism-based; method in brief: as §1
smiles,measurement,setting,value
O=C1NC(=O)C(Br)=C1Br,fractional inhibitory concentration index (FICI),Escherichia coli [1],inactive
same,fractional inhibitory concentration index (FICI),Escherichia coli [2],0.38
same,fractional inhibitory concentration index (FICI),Escherichia coli [3],inactive
same,MIC,Escherichia coli [4],64 µg/mL
same,fractional inhibitory concentration index (FICI),Escherichia coli [5],0.75
same,MIC,Escherichia coli [6],128 µg/mL
same,RFU,Escherichia coli [7],1020
same,fractional inhibitory concentration index (FICI),Escherichia coli [8],0.19
same,RFU,Escherichia coli K-12 [9],1010
same,RFU,Escherichia coli K-12 [10],1130
same,fractional inhibitory concentration index (FICI),Escherichia coli [11],0.19
same,fractional inhibitory concentration index (FICI),Escherichia coli [12],0.75
same,RFU,Escherichia coli K-12 [13],-247
same,MIC,Escherichia coli [14],128 µg/mL
same,RFU,Escherichia coli K-12 [15],796
same,MIC,Escherichia coli [16],256 µg/mL
same,MIC,Escherichia coli [17],64 µg/mL
same,MIC,Escherichia coli [18],32 µg/mL
same,MIC,Escherichia coli [19],64 µg/mL
same,fractional inhibitory concentration index (FICI),Escherichia coli [20],inactive
